Source: PMC6088348 (ACS Medicinal Chemistry Letters, 2018)

How the values were obtained:
[1] = Stability of the linker moiety in aqueous buffers and plasma; format: physicochemical; conditions: relative to the initial α-hydroxyacetonyl ether
[2] = test system: tryptase activity in HMC1 cell lysates; assay: Inhibition of cellular tryptase activity assessed in HMC1 cell lysates; format: cell-based, human; conditions: read-out: IC50 in HMC1 cellular lysates; lysates of inhibitor-treated HMC1 cells
In short: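 Tryptase activity measured in lysates of cultured HMC1 human mast cells. IC50 with SEM from nonlinear regression, Hill slope unconstrained.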

Compound | stability under aqueous conditions [1] | IC50 [2]
NCc1cccc(C2CCN(C(=O)c3cccc(OCC(=O)C4(O)CCC4)c3)CC2)c1 [Compound 1a] | improved stability | 454 nM
CC(C)(O)C(=O)C(=O)Nc1cccc(C(=O)N2CCC(c3cccc(CN)c3)CC2)c1 [Compound 3a] |  | 113 nM
NCc1cccc(C2CCN(C(=O)c3cccc(NC(=O)C(=O)C4(O)CCC4)c3)CC2)c1 [Compound 2a] | improved stability | 314 nM
CC(C)(O)C(O)C(=O)Nc1cccc(C(=O)N2CCC(c3cccc(CN)c3)CC2)c1 (stereo not shown) [Compound 3b] |  | 13300 nM
NCc1cccc(C2CCN(C(=O)c3cccc(OCC(O)C4(O)CCC4)c3)CC2)c1 (stereo not shown) [Compound 1b] |  | 8400 nM
